From ChEMBL document CHEMBL4028903 (J Med Chem, 2017)
In brackets after ≈: the same amount, converted by molar mass. Activity calls are given as the source filed them. The rule behind the calls is not given here.

Key:
[1] = Volume of distribution at steady state in rat at 3 mg/kg, iv by LC-MS/MS analysis; assay type: ADME, organism-based; conditions: in vivo, read-out: Vdss
In short: (§1)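 Rats were dosed IV as a solution in 75% PEG300:25% D5W, or orally as a suspension in 0.5% methylcellulose, 0.5% Tween80 and 99% water.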

Bile acid receptor [2] = biological target: T1, Bile acid receptor (Homo sapiens, UniProt Q96RI1); experiment: Agonist activity at human FXR expressed in HEK293T cells assessed as BSEP promoter driven cellular transcriptional activity after 24 hrs by luciferase reporter gene assay; assay type: cell-based, HEK-293T
T1 sequence (Q96RI1 whole entry): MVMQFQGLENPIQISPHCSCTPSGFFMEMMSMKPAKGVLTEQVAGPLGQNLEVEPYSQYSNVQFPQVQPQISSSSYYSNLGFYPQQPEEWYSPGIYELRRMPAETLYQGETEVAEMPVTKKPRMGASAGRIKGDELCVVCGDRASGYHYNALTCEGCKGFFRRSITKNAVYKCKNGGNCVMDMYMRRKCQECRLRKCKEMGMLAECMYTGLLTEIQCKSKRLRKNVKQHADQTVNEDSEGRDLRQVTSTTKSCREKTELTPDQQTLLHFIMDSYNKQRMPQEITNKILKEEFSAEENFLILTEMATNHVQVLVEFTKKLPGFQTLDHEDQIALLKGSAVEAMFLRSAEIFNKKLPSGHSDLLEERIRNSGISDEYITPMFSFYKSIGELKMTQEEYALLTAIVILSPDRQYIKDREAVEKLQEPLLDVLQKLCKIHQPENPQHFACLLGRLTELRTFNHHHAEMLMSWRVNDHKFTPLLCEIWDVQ

[3] = Dissociation constant, pKa of compound; assay type: physicochemical
[4] = Extraction ratio in human liver microsomes; assay type: ADME, microsome; conditions: read-out: ERH
[5] = Solubility of the compound in fasted state simulated intestinal fluid at pH 6.8; assay type: physicochemical
[6] = Terminal half life in rat at 3 mg/kg, iv by LC-MS/MS analysis; assay type: ADME, organism-based; conditions: in vivo, read-out: beta t1/2 (converted); in short: as §1
Bile acid receptor [7] = biological target: T1, Bile acid receptor; experiment: Agonist activity at recombinant human GST-tagged FXR ligand binding domain (193 to 472 residues) expressed in baculovirus infected insect cells assessed as induction of interaction with biotin labelled SRC-1 after 1 hr by HTRF assay
[8] = AUC in rat at 10 mg/kg, po administered via gavage by LC-MS/MS analysis; assay type: ADME, organism-based; conditions: in vivo; in short: as §1
[9] = Clearance in rat at 3 mg/kg, iv by LC-MS/MS analysis; assay type: ADME, organism-based; conditions: in vivo; in short: as §1
[10] = Extraction ratio in rat liver microsomes; assay type: ADME, microsome; conditions: read-out: ERH
[11] = Oral bioavailability in rat at 10 mg/kg administered via gavage by LC-MS/MS analysis; assay type: ADME, organism-based; conditions: in vivo; in short: as §1
[12] = Cmax in rat at 10 mg/kg, po administered via gavage by LC-MS/MS analysis; assay type: ADME, organism-based; design: dose 10 mg/kg, route oral; conditions: in vivo; in short: as §1
[13] = biological target: T2, G-protein coupled bile acid receptor 1 (Mus musculus, UniProt Q80SS6); experiment: Agonist activity at mouse TGR5
T2 sequence (Q80SS6 whole entry): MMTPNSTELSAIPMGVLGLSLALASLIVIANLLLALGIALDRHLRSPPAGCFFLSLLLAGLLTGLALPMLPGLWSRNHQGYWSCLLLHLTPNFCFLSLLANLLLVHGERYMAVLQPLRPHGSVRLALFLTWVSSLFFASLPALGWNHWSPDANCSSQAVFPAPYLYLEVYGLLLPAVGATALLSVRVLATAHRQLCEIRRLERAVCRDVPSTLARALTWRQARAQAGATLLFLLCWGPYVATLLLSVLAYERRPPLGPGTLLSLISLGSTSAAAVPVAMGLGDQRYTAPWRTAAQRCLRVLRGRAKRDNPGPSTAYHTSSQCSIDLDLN

[14] = biological target: T3, G-protein coupled bile acid receptor 1 (Homo sapiens, UniProt Q8TDU6); experiment: Agonist activity at human TGR5 relative to control; conditions: read-out: Efficacy
T3 sequence (Q8TDU6 whole entry): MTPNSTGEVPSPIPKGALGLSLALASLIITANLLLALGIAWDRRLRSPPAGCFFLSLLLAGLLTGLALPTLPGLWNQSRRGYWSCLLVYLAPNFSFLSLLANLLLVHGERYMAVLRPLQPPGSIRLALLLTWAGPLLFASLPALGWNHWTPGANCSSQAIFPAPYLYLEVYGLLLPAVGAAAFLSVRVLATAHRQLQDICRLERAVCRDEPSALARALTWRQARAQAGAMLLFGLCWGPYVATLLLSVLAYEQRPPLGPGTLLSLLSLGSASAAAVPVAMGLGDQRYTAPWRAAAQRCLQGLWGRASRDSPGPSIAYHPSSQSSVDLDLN

[15] = biological target: T3, G-protein coupled bile acid receptor 1; experiment: Agonist activity at human TGR5
Rattus norvegicus [16] = experiment: In vivo agonist activity at FXR in po dosed Sprague-Dawley rat assessed as induction of SHP mRNA level in ileum administered as single dose measured 7 hrs post dose by qPCR analysis; assay type: functional, organism-based
Rattus norvegicus [17] = experiment: In vivo agonist activity at FXR in Sprague-Dawley rat assessed as induction of SHP mRNA level in liver at 1 mg/kg, po administered as single dose after 7 hrs post dose by qPCR analysis relative to control; assay type: functional
Rattus norvegicus [18] = experiment: In vivo agonist activity at FXR in Sprague-Dawley rat assessed as induction of FGF15 mRNA level in ileum at 0.3 mg/kg, po administered as single dose after 7 hrs post dose by qPCR analysis; assay type: functional, organism-based
Rattus norvegicus [19] = experiment: In vivo agonist activity at FXR in po dosed Sprague-Dawley rat assessed as induction of BSEP mRNA level in liver administered as single dose after 7 hrs post dose by qPCR analysis; assay type: functional, organism-based
Rattus norvegicus [20] = experiment: In vivo agonist activity at FXR in po dosed Sprague-Dawley rat assessed as induction of BSEP mRNA level in liver administered as single dose measured 7 hrs post dose by qPCR analysis
Rattus norvegicus [21] = experiment: In vivo agonist activity at FXR in po dosed Sprague-Dawley rat assessed as induction of SHP mRNA level in liver administered as single dose after 7 hrs post dose by qPCR analysis; assay type: functional, organism-based
Rattus norvegicus [22] = experiment: In vivo agonist activity at FXR in Sprague-Dawley rat assessed as induction of SHP mRNA level in ileum at 0.3 mg/kg, po administered as single dose after 7 hrs post dose by qPCR analysis; assay type: functional, organism-based

Structure (SMILES)	Vd [1] [L/kg]	EC50 (Bile acid receptor [2]) [nM]	pKa [3]	hepatic extraction ratio [4]	solubility [5] [µM]	half-life [6] [h]	EC50 (Bile acid receptor [7]) [nM]	AUC [8] [µM·h]	clearance [9] [mL/min/kg]	hepatic extraction ratio [10]	bioavailability [11] [%]	Cmax [12] [nM]	also measured
O=C(O)c1cc(F)c2nc(N3C4CCC3CC(OCc3c(-c5ccccc5OC(F)F)noc3C3CC3)C4)sc2c1 (stereo not given)	0.7	0.8	4	0.61	750 (≈ 439 µg/mL)	3.7	0.27	3.45	11	0.4	14	2120	–
O=C(O)c1ccc2nc(N3C4CCC3CC(OCc3c(-c5ccccc5OC(F)(F)F)noc3C3CC3)C4)sc2c1 (stereo not given)	1.1	0.69	5.1	< 0.2	110 (≈ 64.4 µg/mL)	1	0.54	1.92	17	0.51	11	173	–
CC[C@H]1[C@@H](O)[C@H]2[C@@H]3CC[C@H]([C@H](C)CCC(=O)NCC(=O)O)C3(C)CC[C@@H]2[C@@]2(C)CC[C@@H](O)C[C@@H]12 (single isomer, unassigned)	–	–	–	–	–	–	–	–	–	–	–	–	EC50 [13]: 637 nM; Emax [14]: 101%; EC50 [15]: 315 nM
CC[C@H]1[C@@H](O)[C@@H]2[C@H](CC[C@]3(C)[C@@H]([C@H](C)CCC(=O)O)CC[C@@H]23)[C@@]2(C)CC[C@@H](O)C[C@@H]12 [OBETICHOLIC ACID]	–	–	–	–	–	–	–	–	–	–	–	–	EC50 [13]: 5740 nM
COc1cc(C(=O)O)cc2sc(N3C4CCC3CC(OCc3c(-c5ccccc5OC(F)(F)F)noc3C3CC3)C4)nc12 (stereo not given)	0.26	0.42	4.5	0.64	75 (≈ 46.2 µg/mL)	0.7	0.57	2.67	9	0.5	9	1990	–
Cc1cc(C(=O)O)cc2sc(N3C4CCC3CC(OCc3c(-c5ccccc5OC(F)(F)F)noc3C3CC3)C4)nc12 (stereo not given)	0.84	0.82	5.5	< 0.21	< 10	1	0.49	0.832	14	< 0.18	3	86	–
O=C(O)c1ccc2nc(N3CC[C@@H](OCc4c(-c5c(Cl)cccc5Cl)noc4C4CC4)C3)sc2c1	–	9200	–	–	–	–	3060	–	–	–	–	–	–
O=C(O)c1ccc2nc(N3CC(OCc4c(-c5ccccc5OC(F)(F)F)noc4C4CC4)C3)sc2c1	–	8400	–	–	–	–	1580	–	–	–	–	–	–
CC[C@H]1[C@@H](O)[C@H]2[C@@H]3CC[C@H]([C@H](C)CCC(=O)NCCS(=O)(=O)O)C3(C)CC[C@@H]2[C@@]2(C)CC[C@@H](O)C[C@@H]12 (single isomer, unassigned)	–	–	–	–	–	–	–	–	–	–	–	–	EC50 [13]: 906 nM; Emax [14]: 102%; EC50 [15]: 205 nM
O=C(O)c1cc(F)c2nc(N3C4CCC3CC(OCc3c(-c5ccccc5C(F)(F)F)noc3C3CC3)C4)sc2c1 (stereo not given)	0.6	0.54	4	0.36	510 (≈ 300 µg/mL)	1.8	0.46	3.64	11	0.19	14	2110	Activity (Rattus norvegicus [16]): Dose-dependent effect; fold change (FC) (Rattus norvegicus [17]): 6; Activity (Rattus norvegicus [18]): Active; Activity (Rattus norvegicus [19]): Dose-dependent effect; Activity (Rattus norvegicus [20]): Dose-dependent effect; Activity (Rattus norvegicus [21]): Dose-dependent effect; Activity (Rattus norvegicus [22]): Active
O=C(O)c1ccc2nc(N3CCC(OCc4c(-c5ccccc5OC(F)(F)F)noc4C4CC4)CC3)sc2c1	1.2	–	–	–	70 (≈ 39.2 µg/mL)	1	–	4.57	24	–	37	382	–
O=C(O)c1ccc2nc(N3CCC(OCc4c(-c5ccccc5C(F)(F)F)noc4C4CC4)CC3)sc2c1	–	70	–	0.38	131 (≈ 71.2 µg/mL)	–	66	–	–	0.5	–	–	–
O=C(O)c1ccc2nc(N3CCC(OCc4c(-c5c(F)cccc5F)noc4C4CC4)CC3)sc2c1	–	88	–	0.27	169 (≈ 86.5 µg/mL)	–	–	–	–	0.52	–	–	–
O=C(O)c1ccc2nc(N3CCCC(OCc4c(-c5ccccc5OC(F)(F)F)noc4C4CC4)CC3)sc2c1 (stereo not given)	–	6.6	–	0.89	126 (≈ 72.3 µg/mL)	–	4.2	–	–	0.75	–	–	–
O=C(O)c1ccc2nc(N3CCC(OCc4c(-c5c(Cl)cccc5Cl)noc4C4CC4)CC3)sc2c1	0.55	9.5	–	0.81	61 (≈ 33.2 µg/mL)	0.34	8.3	0.39	50	0.58	6	44	–
